# Key:
# Glutamate receptor 2 [1] = biological target: T1, Glutamate receptor 2 (Homo sapiens, UniProt P42262); assay: Allosteric modulation of human recombinant GluA2 receptor flip isoform expressed in HEK293 cells assessed as potentiation of glutamate-induced calcium influx by Fluo-4/FLIPR method; type: cell-based
# In short: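 Stable GluA2 flip (unedited) cell line grown in DMEM/F12 with 10% FBS and seeded to confluence 2-3 days before use. Cells washed in HEPES buffer (pH 7.3) and loaded with 2 μM Fluo-4 AM for 60 min at room temperature. On FLIPR, compound was added 5 min before 100 μM glutamate. pEC50 and asymptotic maximum are relative to the maximal response to cyclothiazide, n ≥ 3.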
# Glutamate receptor 2 [2] = biological target: T1, Glutamate receptor 2; assay: Allosteric modulation of human recombinant GluA2 receptor flip isoform expressed in HEK293 cells assessed as potentiation of glutamate-induced calcium influx by Fluo-4/FLIPR method relative to cyclothiazide; type: cell-based
# In short: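 Stable GluA2 flip (unedited) cells seeded to confluence 2-3 days before assay; washed in HEPES buffer (145 NaCl, 5 KCl, 2 CaCl2, 1 MgCl2, 5.5 glucose, pH 7.3), loaded with 2 μM Fluo4-AM 60 min at room temperature. FLIPR dual addition: compound 5 min before 100 μM glutamate; fluorescence rise expressed against maximal cyclothiazide response, fitted pEC50 and Asym max; n ≥ 3.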
# [3] = Distribution coefficient, log D of the compound; type: physicochemical; conditions: octanol/water
# [4] = Cmax in rat at 3 mg/kg, po; type: ADME, organism-based; set-up: dose 3 mg/kg, route oral; conditions: in vivo
# Cytochrome P450 2C9 = Cytochrome P450 2C9 (Homo sapiens, UniProt P11712); assay: Inhibition of human CYP2C9 by fluorescence assay; type: ADME
# In short: (§1)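 Recombinant human CYP bactosomes (0.1 mg/mL) in 50 mM potassium phosphate pH 7.4, preincubated 10 min at 37 °C with test compound (0.1-10 μM, 7 concentrations) and fluorogenic substrate. Substrates: ethoxyresorufin 0.5 μM (1A2), FCA 50 μM (2C9), BMC 10 μM (2C19), MMC 10 μM (2D6), DEF 1 μM or 7-BQ 25 μM (3A4). Reaction started with NADPH regenerating system; metabolite formation read over 10 min. IC50 from percent of control rate; miconazole control; triplicate.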
# [5] = Clearance in rat at 3 mg/kg, po; type: ADME, organism-based; set-up: dose 3 mg/kg, route oral; conditions: in vivo
# In short: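 Rats dosed orally at 3 mg/kg; blood sampled via the hepatic portal vein and heart. Estimated clearance derived from in vivo hepatic extraction, taking rat liver blood flow as 85 (mL/min)/kg.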
# Cytochrome P450 1A2 = biological target: T2, Cytochrome P450 1A2 (Homo sapiens, UniProt P05177); assay: Inhibition of human CYP1A2 by fluorescence assay; type: ADME; in short: as §1
# T2 sequence (P05177 whole entry): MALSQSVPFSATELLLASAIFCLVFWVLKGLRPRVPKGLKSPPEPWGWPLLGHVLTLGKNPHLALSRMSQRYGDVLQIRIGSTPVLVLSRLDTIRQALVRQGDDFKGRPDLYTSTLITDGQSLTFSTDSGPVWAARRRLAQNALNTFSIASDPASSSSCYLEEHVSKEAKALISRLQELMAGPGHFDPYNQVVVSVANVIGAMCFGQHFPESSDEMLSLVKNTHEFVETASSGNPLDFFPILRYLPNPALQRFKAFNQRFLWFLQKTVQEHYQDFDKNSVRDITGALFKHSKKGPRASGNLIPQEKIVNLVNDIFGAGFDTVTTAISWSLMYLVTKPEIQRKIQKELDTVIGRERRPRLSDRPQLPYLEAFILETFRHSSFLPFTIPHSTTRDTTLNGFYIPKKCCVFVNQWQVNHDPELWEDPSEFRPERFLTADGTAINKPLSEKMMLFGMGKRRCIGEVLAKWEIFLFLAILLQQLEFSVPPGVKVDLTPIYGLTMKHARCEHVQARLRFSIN
# Brain = assay: Brain tissue binding in rat at 3 mg/kg, po; type: ADME, organism-based; set-up: dose 3 mg/kg, route oral; conditions: in vivo
# [6] = AUC ( 0 to t) in rat at 3 mg/kg, po; type: ADME, organism-based, Plasma; set-up: dose 3 mg/kg, route oral; conditions: plasma
# in vivo = conditions: rat, po, 3 mg/kg
# [7] = Plasma protein binding in rat at 3 mg/kg, po; type: ADME, organism-based; set-up: dose 3 mg/kg, route oral; conditions: read-out: PPB (converted)
# [8] = Kinetic solubility of the compound in phosphate buffered saline of pH 7.4; type: physicochemical
# In short: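 Kinetic solubility: 10 mM DMSO stock, 5 μL diluted to 100 μL with pH 7.4 phosphate-buffered saline, equilibrated 1 h at room temperature, filtered, filtrate quantified by calibrated flow-injection chemiluminescent nitrogen detection.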
# Cytochrome P450 2C19 = Cytochrome P450 2C19 (Homo sapiens, UniProt P33261); assay: Inhibition of human CYP2C19 by fluorescence assay; type: ADME; in short: as §1
# Cytochrome P450 3A4 = Cytochrome P450 3A4 (Homo sapiens, UniProt P08684); assay: Inhibition of human CYP3A4 by fluorescence assay; type: ADME; in short: as §1
# [9] = Inhibition of human CYP450 by fluorescence assay; type: ADME
# In short: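 Recombinant human CYP1A2, 2C9, 2C19, 2D6 and 3A4 bactosomes (0.1 mg/mL protein) preincubated 10 min at 37 °C in 50 mM potassium phosphate pH 7.4 with test compound (0.1–10 μM, methanol 3–4.5% final) and fluorogenic probe: ethoxyresorufin 0.5 μM (1A2), FCA 50 μM (2C9), BMC 10 μM (2C19), MMC 10 μM (2D6), DEF 1 μM or 7-BQ 25 μM (3A4). NADPH-regenerating system added; fluorescent metabolite read 10 min; rate as % control; IC50 fitted; triplicate.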
# Cytochrome P450 2D6 = Cytochrome P450 2D6 (Homo sapiens, UniProt P10635); assay: Inhibition of human CYP2D6 by fluorescence assay; type: ADME; in short: as §1
# [10] = Apparent permeability of the compound; type: ADME; conditions: not told
# In short: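 Artificial membrane permeability: donor holds 10 mM sample in pH 7.05 phosphate buffer with 0.5% hydroxypropylcyclodextrin. Membrane is 1.8% phosphatidylcholine and 1% cholesterol in decane. Donor and acceptor concentrations measured by LCMS after 3 h at room temperature; permeability expressed in nm/s.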
# Sequence of Cytochrome P450 2D6 (P10635 whole entry): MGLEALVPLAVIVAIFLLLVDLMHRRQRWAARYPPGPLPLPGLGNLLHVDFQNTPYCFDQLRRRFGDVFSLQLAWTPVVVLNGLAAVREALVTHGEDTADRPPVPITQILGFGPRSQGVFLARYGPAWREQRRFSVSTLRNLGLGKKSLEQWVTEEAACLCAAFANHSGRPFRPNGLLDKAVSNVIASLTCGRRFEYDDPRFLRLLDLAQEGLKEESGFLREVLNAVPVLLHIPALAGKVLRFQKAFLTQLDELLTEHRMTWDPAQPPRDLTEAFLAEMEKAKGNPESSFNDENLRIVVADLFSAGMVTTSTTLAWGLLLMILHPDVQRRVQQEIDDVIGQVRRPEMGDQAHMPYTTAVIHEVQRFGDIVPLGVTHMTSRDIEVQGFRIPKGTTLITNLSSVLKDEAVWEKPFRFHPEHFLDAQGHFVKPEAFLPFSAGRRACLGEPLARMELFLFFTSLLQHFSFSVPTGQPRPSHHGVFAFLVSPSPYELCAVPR
# T1 sequence (P42262 whole entry, canonical isoform): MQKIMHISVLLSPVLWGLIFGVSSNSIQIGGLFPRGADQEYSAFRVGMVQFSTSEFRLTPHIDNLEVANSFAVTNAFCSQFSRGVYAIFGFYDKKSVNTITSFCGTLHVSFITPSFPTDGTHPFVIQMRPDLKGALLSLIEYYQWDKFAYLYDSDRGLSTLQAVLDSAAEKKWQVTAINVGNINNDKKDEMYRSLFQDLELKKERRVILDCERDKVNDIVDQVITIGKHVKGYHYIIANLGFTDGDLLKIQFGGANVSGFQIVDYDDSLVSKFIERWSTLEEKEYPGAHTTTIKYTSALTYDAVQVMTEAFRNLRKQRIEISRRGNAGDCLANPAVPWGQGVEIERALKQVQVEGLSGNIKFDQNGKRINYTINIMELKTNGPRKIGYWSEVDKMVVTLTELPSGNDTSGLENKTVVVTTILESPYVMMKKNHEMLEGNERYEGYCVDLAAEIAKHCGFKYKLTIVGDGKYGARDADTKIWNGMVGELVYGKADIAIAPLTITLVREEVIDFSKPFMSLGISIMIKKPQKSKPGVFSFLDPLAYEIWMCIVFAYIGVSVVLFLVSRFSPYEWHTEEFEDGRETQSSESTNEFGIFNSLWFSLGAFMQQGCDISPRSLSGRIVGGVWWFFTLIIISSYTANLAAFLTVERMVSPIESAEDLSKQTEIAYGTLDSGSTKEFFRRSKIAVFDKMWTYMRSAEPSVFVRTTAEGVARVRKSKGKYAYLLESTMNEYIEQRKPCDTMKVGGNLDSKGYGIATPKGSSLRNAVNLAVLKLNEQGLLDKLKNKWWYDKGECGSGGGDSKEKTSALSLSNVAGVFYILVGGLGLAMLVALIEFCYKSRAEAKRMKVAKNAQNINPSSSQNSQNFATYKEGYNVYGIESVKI
# Sequence of Cytochrome P450 2C9 (P11712 whole entry): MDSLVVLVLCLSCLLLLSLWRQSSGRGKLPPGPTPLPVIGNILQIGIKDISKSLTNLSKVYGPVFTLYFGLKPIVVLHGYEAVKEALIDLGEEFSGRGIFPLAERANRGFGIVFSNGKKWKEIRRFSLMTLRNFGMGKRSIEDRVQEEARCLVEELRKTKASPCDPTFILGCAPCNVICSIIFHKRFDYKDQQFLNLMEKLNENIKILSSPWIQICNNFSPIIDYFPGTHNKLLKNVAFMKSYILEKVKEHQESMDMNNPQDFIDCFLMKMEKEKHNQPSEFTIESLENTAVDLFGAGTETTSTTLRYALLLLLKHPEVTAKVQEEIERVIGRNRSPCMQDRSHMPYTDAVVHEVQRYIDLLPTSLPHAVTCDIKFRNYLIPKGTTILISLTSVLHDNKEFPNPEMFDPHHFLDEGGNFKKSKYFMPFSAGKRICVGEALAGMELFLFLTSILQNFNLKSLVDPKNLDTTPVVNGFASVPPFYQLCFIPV
# Sequence of Cytochrome P450 2C19 (P33261 whole entry): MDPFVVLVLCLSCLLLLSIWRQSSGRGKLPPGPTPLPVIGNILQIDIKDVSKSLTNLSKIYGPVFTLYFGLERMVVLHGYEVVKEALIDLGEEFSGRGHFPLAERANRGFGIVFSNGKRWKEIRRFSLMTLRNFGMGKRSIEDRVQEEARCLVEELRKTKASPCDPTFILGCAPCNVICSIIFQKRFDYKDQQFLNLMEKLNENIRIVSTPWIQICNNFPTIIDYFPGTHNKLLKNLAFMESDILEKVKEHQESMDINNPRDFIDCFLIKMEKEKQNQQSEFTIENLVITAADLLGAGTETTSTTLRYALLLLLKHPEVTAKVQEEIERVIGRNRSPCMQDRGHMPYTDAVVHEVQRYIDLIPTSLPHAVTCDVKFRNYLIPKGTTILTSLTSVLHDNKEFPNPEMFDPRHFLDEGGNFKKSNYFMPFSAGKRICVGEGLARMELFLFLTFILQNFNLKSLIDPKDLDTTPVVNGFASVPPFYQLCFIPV
# Sequence of Cytochrome P450 3A4 (P08684 whole entry): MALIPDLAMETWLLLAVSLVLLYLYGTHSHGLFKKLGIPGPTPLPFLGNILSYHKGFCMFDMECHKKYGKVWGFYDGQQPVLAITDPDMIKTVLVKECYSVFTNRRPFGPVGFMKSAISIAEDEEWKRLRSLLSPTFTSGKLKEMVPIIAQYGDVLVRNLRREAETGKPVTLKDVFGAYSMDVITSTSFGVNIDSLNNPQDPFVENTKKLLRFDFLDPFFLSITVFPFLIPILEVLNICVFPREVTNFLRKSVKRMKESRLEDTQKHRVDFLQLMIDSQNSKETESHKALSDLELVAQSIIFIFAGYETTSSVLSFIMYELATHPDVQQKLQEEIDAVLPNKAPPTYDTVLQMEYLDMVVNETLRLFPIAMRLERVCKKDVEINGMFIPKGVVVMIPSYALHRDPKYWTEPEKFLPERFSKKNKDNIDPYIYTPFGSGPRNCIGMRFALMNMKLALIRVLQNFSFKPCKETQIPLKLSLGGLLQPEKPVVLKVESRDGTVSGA
Structure (SMILES),EC50 (Glutamate receptor 2 [1]) [µM],Activity (Glutamate receptor 2 [2]) [%],logD [3],Cmax [4] [ng/mL],IC50 (Cytochrome P450 2C9) [µM],CL/F [5] [mL/min/kg],IC50 (Cytochrome P450 1A2) [µM],Brain tissue binding (% bound) (Brain) [%],AUC(0-t) [6] [ng·h/mL],Kp (in vivo; brain),fraction unbound [7],solubility kinetic [8] [µg/mL],IC50 (Cytochrome P450 2C19) [µM],IC50 (Cytochrome P450 3A4) [µM],IC50 [9] [µM],Kp (in vivo; brain and blood),IC50 (Cytochrome P450 2D6) [µM],Papp [10] [×10⁻⁶ cm/s]
CC(=O)N(C)Cc1ccc(-n2nc(C(F)(F)F)c3c2CCCC3)cc1,2,94,1.3,,,,,,,,,,,,,,,
O=C1CCCN1Cc1ccc(-n2nc(C(F)(F)F)c3c2CCCC3)cc1,1,132,2.4,121,5,54,1,99.4,231,1.4,0.016,110,,,,,,
O=C(N1CCCC1)C1(c2ccc(-n3nc(C(F)(F)F)c4c3CCCC4)cc2)CC1,31.6,37,3.8,,0.3,,,,,,,31,7,6,,,,
CCC(=O)NCc1ccc(-n2nc(C(F)(F)F)c3c2CCCC3)cc1,2.51,98,3.6,,8,,3.5,,,,,62,,,,,,
O=C(C(F)c1ccc(-n2nc(C(F)(F)F)c3c2CCCC3)cc1)N1CCCC1 (stereo unspecified),31.6,98,3.4,,,,,,,,,124,,,> 10,,,
CC(C(=O)N1CCCC1)c1ccc(-n2nc(C(F)(F)F)c3c2CCCC3)cc1 (stereo unspecified),25.1,81,2.3,,1,,6,,,,,59,,,,,,
CN(CCc1ccccc1)C(=O)c1ccc(-n2nc(C(F)(F)F)c3c2CCCC3)cc1,39.8,84,3,,1,,,,,,,57,3,,,,,
CC(=O)NCc1ccc(-n2nc(C(F)(F)F)c3c2CCCC3)cc1,1.26,79,,,,,,,,,,47,,,> 10,,,
O=C(N1CCCC1)C(F)(F)c1ccc(-n2nc(C(F)(F)F)c3c2CCCC3)cc1,20,94,3.4,,4,,,,,,,124,,,,,,
O=C(Cc1ccc(-n2nc(C(F)(F)F)c3c2CCCC3)cc1)N1CCCC1,3.16,82,3.3,95,3,55,,98.1,166,,0.004,77,,,,0.9,,
O=C(c1ccc(-n2nc(C(F)(F)F)c3c2CCCC3)cc1)N1CCCCC1,> 100,100,1.6,,,,,,,,,16,,,,,,
O=C(Cc1ccc(-n2nc(C(F)(F)F)c3c2CCCC3)cc1F)N1CCCC1,1.26,79,3.7,111,7,55,,99.4,248,,0.002,41,,,,0.3,,
O=C(Cc1ccc(-n2nc(C(F)(F)F)c3c2CCCC3)cc1)NC1CCCC1,63.1,100,,,0.2,,,,,,,,,0.7,,,8,
CN(C)S(=O)(=O)c1ccc(-n2nc(C(F)(F)F)c3c2CCCC3)cc1,20,63,3.1,,2,,,,,,,5,,,,,,
CCCCN(C)C(=O)c1ccc(-n2nc(C(F)(F)F)c3c2CCCC3)cc1,15.8,86,3.2,,6,,,,,,,65,,,,,8,
O=C1CCCN1Cc1ccc(-n2nc(C(F)(F)F)c3c2CCCC3)cc1F,1,112,3.3,167,9,47,2,,331,1.3,0.011,88,,,,,,42
CS(=O)(=O)c1ccc(-n2nc(C(F)(F)F)c3c2CCCC3)cc1,31.6,83,3.4,,,,4,,,,,13,,,,,6,
CN(C)C(=O)Cc1ccc(-n2nc(C(F)(F)F)c3c2CCCC3)cc1,2,107,2.3,260,7,47,,98.8,262,,0.022,118,,,,2.8,,
CC(=O)c1ccc(-n2nc(C(F)(F)F)c3c2CCCC3)cc1,31.6,94,3,,4,,0.1,,,,,13,,,,,,

# From ChEMBL document CHEMBL1649062, “Integration of lead optimization with crystallography for a membrane-bound ion channel target: discovery of a new class of AMPA receptor positive allosteric modulators” (J Med Chem, 2011)
